Here are results for 41 compounds from ChEMBL document CHEMBL1156049, “Potent biphenyl- and 3-phenyl pyridine-based inhibitors of acetyl-CoA carboxylase” (Bioorg Med Chem Lett, 2009).

The species entered for experiment [1] is Homo sapiens. Put plainly: Selectivity ratio of IC50 for human ACC 1 to IC50 for human ACC 2.
The next experiment addresses Acetyl-CoA carboxylase 1 (Homo sapiens, UniProt Q13085). Put plainly: Inhibition of human recombinant ACC 1 expressed in baculovirus expression system by FAS-coupled assay. In a few lines: (§1)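 Recombinant human ACC1 or ACC2 (baculovirus-expressed, purified), 2-4.5 nM, preincubated 10 min with compound in DMSO and FAS (1 µg/assay) in 50 mM HEPES pH 7.5, 10 mM sodium citrate, 20 mM MgCl2, 6 mM NaHCO3. Substrate mix then added: 2.4 µM [3H]acetyl-CoA, 47.6 µM acetyl-CoA, 100 µM NADPH, 0.125 mM ATP. Run 30 min at room temperature, stopped with EDTA. [3H]palmitic acid counted on phospholipid FlashPlate. IC50 averaged from 2–4 experiments.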

A further experiment concerns the target Acetyl-CoA carboxylase 2 (Homo sapiens, UniProt O00763). Put plainly: Inhibition of human recombinant ACC 2 expressed in baculovirus expression system by FAS-coupled assay. In a few lines: as §1
Experiment [2] is filed under the species Homo sapiens. Put plainly: Selectivity ratio of IC50 for human ACC 2 to IC50 for human ACC 1.

Usually IC50 stands for the midpoint of a concentration-inhibition curve.

Chain of Acetyl-CoA carboxylase 2 (O00763 whole entry): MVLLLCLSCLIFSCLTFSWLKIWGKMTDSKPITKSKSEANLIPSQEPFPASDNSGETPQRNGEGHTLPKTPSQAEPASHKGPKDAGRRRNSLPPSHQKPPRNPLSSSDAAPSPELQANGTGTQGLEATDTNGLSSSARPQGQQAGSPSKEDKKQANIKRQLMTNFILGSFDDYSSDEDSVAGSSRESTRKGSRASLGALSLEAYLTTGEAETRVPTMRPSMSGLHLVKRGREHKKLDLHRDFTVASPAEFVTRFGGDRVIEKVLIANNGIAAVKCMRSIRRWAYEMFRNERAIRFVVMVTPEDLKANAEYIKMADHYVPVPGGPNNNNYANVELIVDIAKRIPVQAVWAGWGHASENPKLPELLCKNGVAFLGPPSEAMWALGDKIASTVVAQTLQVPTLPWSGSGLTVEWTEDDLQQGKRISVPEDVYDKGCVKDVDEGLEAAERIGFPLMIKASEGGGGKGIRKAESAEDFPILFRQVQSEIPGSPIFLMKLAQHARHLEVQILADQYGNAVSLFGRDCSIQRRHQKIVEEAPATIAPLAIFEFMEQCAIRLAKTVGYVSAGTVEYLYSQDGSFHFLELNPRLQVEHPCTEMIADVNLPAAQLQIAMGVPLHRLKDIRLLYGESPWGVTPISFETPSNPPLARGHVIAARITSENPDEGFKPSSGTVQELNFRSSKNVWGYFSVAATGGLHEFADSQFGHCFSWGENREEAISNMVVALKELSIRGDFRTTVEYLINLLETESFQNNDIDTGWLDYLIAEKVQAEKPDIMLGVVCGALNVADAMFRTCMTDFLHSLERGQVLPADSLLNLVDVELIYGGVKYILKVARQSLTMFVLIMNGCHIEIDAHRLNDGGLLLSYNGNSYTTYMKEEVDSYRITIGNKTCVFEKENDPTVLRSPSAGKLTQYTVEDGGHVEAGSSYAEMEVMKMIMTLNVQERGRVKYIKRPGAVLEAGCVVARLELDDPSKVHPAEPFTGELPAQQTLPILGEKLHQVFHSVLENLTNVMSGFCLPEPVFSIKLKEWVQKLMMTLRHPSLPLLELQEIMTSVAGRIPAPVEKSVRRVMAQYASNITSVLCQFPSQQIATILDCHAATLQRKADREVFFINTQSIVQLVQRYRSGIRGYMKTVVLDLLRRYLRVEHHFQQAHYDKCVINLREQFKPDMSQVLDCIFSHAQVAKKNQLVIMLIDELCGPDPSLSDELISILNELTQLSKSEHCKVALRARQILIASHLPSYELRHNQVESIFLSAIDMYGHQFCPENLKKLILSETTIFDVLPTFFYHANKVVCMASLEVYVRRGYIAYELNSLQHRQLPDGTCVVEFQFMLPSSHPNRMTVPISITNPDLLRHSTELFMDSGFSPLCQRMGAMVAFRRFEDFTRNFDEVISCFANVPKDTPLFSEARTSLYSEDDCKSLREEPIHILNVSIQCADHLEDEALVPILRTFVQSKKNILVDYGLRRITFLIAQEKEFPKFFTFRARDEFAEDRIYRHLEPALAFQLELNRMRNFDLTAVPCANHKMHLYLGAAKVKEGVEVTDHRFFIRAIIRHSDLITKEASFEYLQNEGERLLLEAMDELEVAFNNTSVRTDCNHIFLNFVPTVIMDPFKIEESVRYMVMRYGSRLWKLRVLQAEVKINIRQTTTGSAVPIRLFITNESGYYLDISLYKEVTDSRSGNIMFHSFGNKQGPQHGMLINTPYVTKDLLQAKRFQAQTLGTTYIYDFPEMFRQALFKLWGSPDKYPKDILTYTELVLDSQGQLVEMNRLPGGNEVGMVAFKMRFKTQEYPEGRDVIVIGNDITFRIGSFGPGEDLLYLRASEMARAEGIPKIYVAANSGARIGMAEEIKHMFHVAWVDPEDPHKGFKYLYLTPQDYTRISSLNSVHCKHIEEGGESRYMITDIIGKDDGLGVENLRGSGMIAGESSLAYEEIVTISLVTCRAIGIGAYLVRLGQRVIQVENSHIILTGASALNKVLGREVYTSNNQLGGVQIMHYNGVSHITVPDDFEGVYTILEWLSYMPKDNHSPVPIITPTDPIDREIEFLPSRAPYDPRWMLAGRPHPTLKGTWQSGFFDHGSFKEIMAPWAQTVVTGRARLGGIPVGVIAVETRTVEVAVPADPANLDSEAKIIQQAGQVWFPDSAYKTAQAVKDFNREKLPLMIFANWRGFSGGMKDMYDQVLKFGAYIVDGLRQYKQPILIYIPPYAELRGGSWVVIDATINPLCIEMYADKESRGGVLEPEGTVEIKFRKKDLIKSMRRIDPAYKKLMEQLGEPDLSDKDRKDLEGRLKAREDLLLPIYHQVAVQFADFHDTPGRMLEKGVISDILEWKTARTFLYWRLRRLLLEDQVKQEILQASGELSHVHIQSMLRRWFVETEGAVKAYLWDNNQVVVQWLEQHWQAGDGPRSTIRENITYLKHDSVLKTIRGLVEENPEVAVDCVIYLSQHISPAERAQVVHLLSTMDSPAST

`COc1cccc(Oc2ccc(-c3ccc(C(C)NC(C)=O)cc3)cc2)c1` (stereo unspecified): in the experiment listed under Homo sapiens [1], the Selectivity ratio is more than 80. Moreover, the IC50 at Acetyl-CoA carboxylase 1 is more than 30 µM; at Acetyl-CoA carboxylase 2, 0.373 µM.

In the case of `CCCOc1ccc(Oc2ccc(-c3ccc([C@H](C)NC(C)=O)cc3)cn2)cc1`, the results for the IC50 at Acetyl-CoA carboxylase 1 and at Acetyl-CoA carboxylase 2 were 0.035 µM and 0.008 µM, respectively.

Take `CCCOc1ccc(Oc2ccc(-c3ccc(C(C)NC(=O)C4CC4)cc3)cn2)cc1` (stereo unspecified): the IC50 worked out at 0.319 µM on Acetyl-CoA carboxylase 1 and 0.141 µM at Acetyl-CoA carboxylase 2.

Take `CC(=O)NC(C)c1ccc(-c2ccc(Oc3ccc(OC(C)C)cc3)cc2C)c(C)c1` (stereo unspecified): the values for the IC50 on Acetyl-CoA carboxylase 1 and on Acetyl-CoA carboxylase 2 were 0.592 µM and 0.088 µM, respectively.

On to `CCCc1ccc(Oc2ccc(-c3ccc(C(C)NC(C)=O)cc3)cc2)cc1` (stereo unspecified), for which the results for the IC50 on Acetyl-CoA carboxylase 1 and at Acetyl-CoA carboxylase 2 were 0.081 µM and 0.114 µM, respectively.

Consider `CCOc1cccc(Oc2ccc(-c3ccc(C(C)NC(C)=O)cc3)cc2)c1` (stereo unspecified), for which the Selectivity ratio in the experiment filed under Homo sapiens [1] came to 84. For the same compound, the IC50 on Acetyl-CoA carboxylase 1 came to 8.58 µM; on Acetyl-CoA carboxylase 2, 0.102 µM.

Consider `CC(=O)NC(C)c1ccc(-c2ccc(Oc3ccc(OCc4ccccc4)cc3)nc2)cc1` (stereo unspecified), for which the IC50 came to 0.058 µM at Acetyl-CoA carboxylase 1 and 0.117 µM at Acetyl-CoA carboxylase 2.

Take `CCCOc1ccc(Oc2ccc(-c3ccc(C(C)NC(=O)CC)cc3)cc2)cc1` (stereo unspecified): the concentration for half-maximal inhibition (IC50) on Acetyl-CoA carboxylase 1 was 0.047 µM; at Acetyl-CoA carboxylase 2, 0.202 µM.

For the compound `CC(=O)NC(C)c1ccc(-c2ccc(Oc3ccc(OC(C)C)cc3)cc2)c(C)c1` (stereo unspecified), the IC50 on Acetyl-CoA carboxylase 1 turned out to be 2.49 µM; on Acetyl-CoA carboxylase 2 it was 0.303 µM.

As for `CCCOc1cccc(Oc2ccc(-c3ccc(C(C)NC(C)=O)cc3)cc2)c1` (stereo unspecified), the IC50 was found to be 0.013 µM on Acetyl-CoA carboxylase 1 and 0.012 µM at Acetyl-CoA carboxylase 2.

As to `CC(=O)NC(C)c1ccc(-c2ccc(Oc3ccc(Cc4ccccc4)cc3)cc2)cc1` (stereo unspecified), the IC50 was found to be 0.039 µM on Acetyl-CoA carboxylase 1 and 0.945 µM at Acetyl-CoA carboxylase 2. Besides, the Selectivity ratio in the experiment filed under Homo sapiens [2] was 24.

`CCCOc1ccc(Oc2ccc(-c3ccc(C(C)NC(C)=O)cc3)cc2)cc1` (stereo unspecified): the IC50 on Acetyl-CoA carboxylase 1 is 0.017 µM; on Acetyl-CoA carboxylase 2, 0.014 µM.

Take `CC(=O)NC(C)c1ccc(-c2ccc(Oc3ccc(-c4c(O)ccc5c4CCCC5)cc3)cc2)cc1` (stereo unspecified): the figures for the IC50 at Acetyl-CoA carboxylase 1 and on Acetyl-CoA carboxylase 2 were 0.14 µM and 0.268 µM, respectively.

`CC(=O)NC(C)c1ccc(-c2ccc(Oc3ccc(OC(C)C)cc3)cc2)cc1` (stereo unspecified): the IC50 on Acetyl-CoA carboxylase 1 worked out at 0.017 µM; on Acetyl-CoA carboxylase 2 it was 0.033 µM.

With `CCCOc1ccc(Oc2ccc(-c3ccc(C(C)NC(=O)C(C)C)cc3)cc2)cc1` (stereo unspecified), the values for the IC50 on Acetyl-CoA carboxylase 1 and at Acetyl-CoA carboxylase 2 were 0.188 µM and 0.214 µM, respectively.

As for `CC(=O)NC(C)c1ccc(-c2ccc(Oc3cccc(Oc4ccccc4)c3)cc2)cc1` (stereo unspecified), the values for the IC50 at Acetyl-CoA carboxylase 1 and at Acetyl-CoA carboxylase 2 were 0.041 µM and 0.016 µM, respectively.

`CCOc1ccc(Oc2ccc(-c3ccc(C(C)NC(C)=O)cc3)cc2)cc1` (stereo unspecified): the Selectivity ratio in the experiment listed under Homo sapiens [1] is 14. Also, the IC50 on Acetyl-CoA carboxylase 1 was 1.63 µM; on Acetyl-CoA carboxylase 2, 0.119 µM.

Take `CCCOc1ccc(Oc2ccc(-c3ccc(C(C)NC(=O)C(C)O)cc3)cc2)cc1` (racemic): the IC50 at Acetyl-CoA carboxylase 1 is 2.06 µM; on Acetyl-CoA carboxylase 2, 1.84 µM.

`CCCOc1ccc(Oc2ccc(-c3ccc([C@@H](C)NC(C)=O)cc3)cn2)cc1`: the IC50 was more than 30 µM on Acetyl-CoA carboxylase 1 and 0.777 µM on Acetyl-CoA carboxylase 2.

In the case of `CC(=O)NC(C)c1ccc(-c2ccc(Oc3ccc(OC(C)C)cc3)nc2)cc1` (stereo unspecified), the 50% inhibitory concentration (IC50) at Acetyl-CoA carboxylase 1 was 0.415 µM; on Acetyl-CoA carboxylase 2, 0.093 µM.

As to `CCCOc1ccc(Oc2ccc(-c3ccc(C(C)NC(=O)COC)cc3)cn2)cc1` (stereo unspecified), the values for the IC50 at Acetyl-CoA carboxylase 1 and on Acetyl-CoA carboxylase 2 were more than 30 µM and 0.881 µM, respectively.

In the case of `CCCOc1ccc(Oc2ccc(-c3ccc(C(C)NC(=O)CCC)cc3)cn2)cc1` (stereo unspecified), the IC50 at Acetyl-CoA carboxylase 1 came out at 4.2 µM; at Acetyl-CoA carboxylase 2, 0.494 µM.

`CCCOc1ccc(Oc2ccc(-c3ccc(C(C)NC(=O)OCC)cc3)cc2)cc1` (stereo unspecified): the IC50 was more than 30 µM on Acetyl-CoA carboxylase 1 and 3.1 µM on Acetyl-CoA carboxylase 2.

In the case of `CC(=O)NC(C)c1ccc(-c2ccc(Oc3ccc(OCc4ccccc4)cc3)cc2)cc1` (stereo unspecified), the IC50 at Acetyl-CoA carboxylase 1 and at Acetyl-CoA carboxylase 2 was more than 30 µM in each case.

For the compound `CCCOc1ccc(Oc2ccc(-c3ccc(C(C)NC(=O)CCC)cc3)cc2)cc1` (stereo unspecified), the IC50 at Acetyl-CoA carboxylase 1 was 2.77 µM; on Acetyl-CoA carboxylase 2, more than 30 µM.

With `CC(=O)NC(C)c1ccc(-c2ccc(Oc3cccc(Oc4ccccc4)c3)nc2)cc1` (stereo unspecified), the results for the IC50 at Acetyl-CoA carboxylase 1 and at Acetyl-CoA carboxylase 2 were 0.049 µM and 0.032 µM, respectively.

As to `CC(=O)NC(C)c1ccc(-c2ccc(Oc3ccc(OC(C)C)cc3)cc2C)cc1` (stereo unspecified), the IC50 amounted to 0.016 µM at Acetyl-CoA carboxylase 1 and 0.035 µM on Acetyl-CoA carboxylase 2.

For the compound `CCCOc1ccc(Oc2ccc(-c3ccc(C(C)NC(=O)C(C)C)cc3)cn2)cc1` (stereo unspecified), the IC50 on Acetyl-CoA carboxylase 1 amounted to 0.451 µM; on Acetyl-CoA carboxylase 2, 0.156 µM.

Regarding `CCOc1ccc(Oc2ccc(-c3ccc(C(C)NC(C)=O)cc3)cn2)cc1` (stereo unspecified), the Selectivity ratio in the experiment filed under Homo sapiens [1] is more than 100. Moreover, the IC50 was more than 30 µM on Acetyl-CoA carboxylase 1 and 0.274 µM at Acetyl-CoA carboxylase 2.

As to `CCCOc1ccc(Oc2ccc(-c3ccc(C(C)NC(=O)OCC)cc3)cn2)cc1` (stereo unspecified), the IC50 is 8.15 µM at Acetyl-CoA carboxylase 1 and 0.227 µM at Acetyl-CoA carboxylase 2.

As to `CC(=O)NC(C)c1ccc(-c2ccc(Oc3ccc(C(=O)c4ccccc4)cc3)cc2)cc1` (stereo unspecified), the IC50 on Acetyl-CoA carboxylase 1 was 0.035 µM; on Acetyl-CoA carboxylase 2 it was 0.113 µM.

With `CCCCC(=O)NC(C)c1ccc(-c2ccc(Oc3ccc(OCCC)cc3)cc2)cc1` (stereo unspecified), the IC50 at Acetyl-CoA carboxylase 1 and on Acetyl-CoA carboxylase 2 was more than 30 µM in each case.

Take `CCCOc1ccc(Oc2ccc(-c3ccc(C(C)NC(=O)CC)cc3)cn2)cc1` (stereo unspecified): the Selectivity ratio in the experiment listed under Homo sapiens [1] stood at 2. Moreover, the results for the IC50 at Acetyl-CoA carboxylase 1 and at Acetyl-CoA carboxylase 2 were 0.069 µM and 0.035 µM, respectively.

Turning to `CC(=O)NC(C)c1ccc(-c2ccc(Oc3ccc(Oc4ccccc4)cc3)cc2)cc1` (stereo unspecified), the IC50 was found to be 0.014 µM on Acetyl-CoA carboxylase 1 and 0.007 µM at Acetyl-CoA carboxylase 2.

Regarding `COCCc1ccc(Oc2ccc(-c3ccc(C(C)NC(C)=O)cc3)cc2)cc1` (stereo unspecified), the figures for the IC50 on Acetyl-CoA carboxylase 1 and at Acetyl-CoA carboxylase 2 were 0.089 µM and more than 30 µM, respectively. In addition, the Selectivity ratio in the experiment filed under Homo sapiens [2] is more than 300.

For the compound `CCCOc1ccc(Oc2ccc(-c3ccc(C(C)NC(=O)c4cn[nH]c4)cc3)cn2)cc1` (stereo unspecified), the figures for the IC50 on Acetyl-CoA carboxylase 1 and at Acetyl-CoA carboxylase 2 were more than 30 µM and 2.54 µM, respectively.

Regarding `CCCOc1ccc(Oc2ccc(-c3ccc(C(C)NC(=O)C4CC4)cc3)cc2)cc1` (stereo unspecified), the IC50 on Acetyl-CoA carboxylase 1 was determined as 0.296 µM; on Acetyl-CoA carboxylase 2, 0.55 µM.

Regarding `CCCCC(=O)NC(C)c1ccc(-c2ccc(Oc3ccc(OCCC)cc3)nc2)cc1` (stereo unspecified), the IC50 was more than 30 µM at Acetyl-CoA carboxylase 1 and 1.51 µM at Acetyl-CoA carboxylase 2.

In the case of `CCCOc1ccc(Oc2ccc(-c3ccc(C(C)NC(C)=O)cc3)cn2)cc1` (stereo unspecified), the Selectivity ratio in the experiment listed under Homo sapiens [1] amounted to 6. In addition, the IC50 turned out to be 0.11 µM on Acetyl-CoA carboxylase 1 and 0.018 µM on Acetyl-CoA carboxylase 2.

On to `CCCOc1ccc(Oc2ccc(-c3ccc(C(C)NC(=O)COC)cc3)cc2)cc1` (stereo unspecified), for which the IC50 at Acetyl-CoA carboxylase 1 came to 0.753 µM; on Acetyl-CoA carboxylase 2, 0.718 µM.

Turning to `CCCOc1cccc(Oc2ccc(-c3ccc(C(C)NC(=O)c4cn[nH]c4)cc3)cc2)c1` (stereo unspecified), the figures for the IC50 at Acetyl-CoA carboxylase 1 and on Acetyl-CoA carboxylase 2 were 0.036 µM and 0.609 µM, respectively. Moreover, the Selectivity ratio in the experiment listed under Homo sapiens [2] amounted to 17.
